The source made the active and inactive calls. The calls are words filed in the database; no cut-off is given here.
How the values were obtained:
HeLa = test: Antiproliferative activity against human HeLa cells after 72 hrs by CCK8 assay; format: functional, cell-based; details: Homo sapiens, HeLa, 72 h
A-431 = test: Antiproliferative activity against human A431 cells after 72 hrs by CCK8 assay; format: functional, cell-based; details: Homo sapiens, A-431, 72 h
U-937 = test: Antiproliferative activity against human U937 cells after 72 hrs by CCK8 assay; format: functional, cell-based; details: Homo sapiens, U-937, 72 h
PANC-1 = test: Antiproliferative activity against human PANC1 cells after 72 hrs by CCK8 assay; format: functional, cell-based; details: Homo sapiens, PANC-1, 72 h
Homo sapiens [1] = species: Homo sapiens; test: Selectivity ratio of IC50 for PI3K p110beta/p85 (unknown origin) to IC50 for PI3K p110alpha/p85 (unknown origin)
MCF7 = test: Antiproliferative activity against human MCF7 cells after 72 hrs by CCK8 assay; format: functional, cell-based; details: Homo sapiens, MCF7, 72 h
SK-BR-3 = test: Antiproliferative activity against human SK-BR-3 cells after 72 hrs by CCK8 assay; format: functional, cell-based; details: SK-BR-3, 72 h
[2] = biological target: PI3-kinase subunit gamma/Phosphoinositide 3-kinase regulatory subunit 5 (Homo sapiens, UniProt P48736); test: Inhibition of PI3K p110gamma/p101 (unknown origin) using PIP2/ATP as substrate after 1 hr by kinase glo luminescent assay; format: protein-complex assay
PI3-kinase subunit gamma/Phosphoinositide 3-kinase regulatory subunit 5, sequence (P48736 whole entry): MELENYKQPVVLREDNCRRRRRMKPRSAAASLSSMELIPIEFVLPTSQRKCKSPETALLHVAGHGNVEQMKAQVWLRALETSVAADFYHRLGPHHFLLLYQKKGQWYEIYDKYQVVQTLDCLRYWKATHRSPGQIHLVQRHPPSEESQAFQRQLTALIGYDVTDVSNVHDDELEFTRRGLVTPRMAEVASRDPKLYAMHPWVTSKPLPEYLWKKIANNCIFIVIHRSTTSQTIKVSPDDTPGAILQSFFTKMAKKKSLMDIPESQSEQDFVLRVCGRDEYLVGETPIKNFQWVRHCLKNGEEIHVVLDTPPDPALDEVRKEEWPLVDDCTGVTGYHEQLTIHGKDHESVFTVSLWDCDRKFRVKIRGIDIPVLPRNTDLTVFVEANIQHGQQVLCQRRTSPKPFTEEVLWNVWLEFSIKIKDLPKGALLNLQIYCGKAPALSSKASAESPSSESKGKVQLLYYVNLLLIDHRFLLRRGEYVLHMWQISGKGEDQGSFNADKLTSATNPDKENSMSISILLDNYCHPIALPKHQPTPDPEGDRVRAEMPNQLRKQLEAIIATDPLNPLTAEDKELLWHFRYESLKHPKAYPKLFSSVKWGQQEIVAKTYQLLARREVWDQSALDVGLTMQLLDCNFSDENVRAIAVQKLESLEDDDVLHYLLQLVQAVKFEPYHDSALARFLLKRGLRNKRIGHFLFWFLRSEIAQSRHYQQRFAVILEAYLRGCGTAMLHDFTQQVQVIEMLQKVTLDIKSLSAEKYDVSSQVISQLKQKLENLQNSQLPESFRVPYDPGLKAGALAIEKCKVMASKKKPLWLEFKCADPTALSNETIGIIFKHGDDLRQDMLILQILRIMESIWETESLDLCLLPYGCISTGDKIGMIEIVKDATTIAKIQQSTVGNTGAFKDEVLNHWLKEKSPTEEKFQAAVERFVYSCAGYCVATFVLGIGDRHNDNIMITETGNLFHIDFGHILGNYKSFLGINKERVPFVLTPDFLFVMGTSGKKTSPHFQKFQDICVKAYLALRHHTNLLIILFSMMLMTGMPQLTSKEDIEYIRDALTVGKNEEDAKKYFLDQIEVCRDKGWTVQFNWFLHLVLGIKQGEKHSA
PI3-kinase subunit gamma/Phosphoinositide 3-kinase regulatory subunit 5, sequence (Q8WYR1 whole entry, further chain): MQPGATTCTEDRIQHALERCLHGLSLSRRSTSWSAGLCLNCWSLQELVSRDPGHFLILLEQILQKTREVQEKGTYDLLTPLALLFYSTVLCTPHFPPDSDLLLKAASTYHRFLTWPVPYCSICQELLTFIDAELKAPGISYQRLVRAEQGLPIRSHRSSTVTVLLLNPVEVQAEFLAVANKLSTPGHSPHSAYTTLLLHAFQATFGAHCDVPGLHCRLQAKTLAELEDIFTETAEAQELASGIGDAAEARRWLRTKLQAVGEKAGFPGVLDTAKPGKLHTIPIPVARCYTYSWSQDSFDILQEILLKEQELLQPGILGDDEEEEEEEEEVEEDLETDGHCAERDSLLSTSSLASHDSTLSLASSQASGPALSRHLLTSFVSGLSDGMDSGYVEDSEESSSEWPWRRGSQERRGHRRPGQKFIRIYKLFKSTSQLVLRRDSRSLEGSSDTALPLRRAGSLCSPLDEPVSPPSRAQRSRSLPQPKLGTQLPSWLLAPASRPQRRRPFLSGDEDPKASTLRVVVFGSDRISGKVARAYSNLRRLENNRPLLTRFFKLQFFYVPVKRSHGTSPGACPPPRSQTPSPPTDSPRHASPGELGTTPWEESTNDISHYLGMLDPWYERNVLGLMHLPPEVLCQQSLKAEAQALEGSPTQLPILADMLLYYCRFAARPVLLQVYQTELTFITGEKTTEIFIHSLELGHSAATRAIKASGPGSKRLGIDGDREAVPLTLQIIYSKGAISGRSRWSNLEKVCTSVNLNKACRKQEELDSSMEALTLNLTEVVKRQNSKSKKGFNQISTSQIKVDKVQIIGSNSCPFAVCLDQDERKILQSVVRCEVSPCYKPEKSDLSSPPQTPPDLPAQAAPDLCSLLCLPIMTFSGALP

NCI-N87 = test: Antiproliferative activity against human NCI-N87 cells after 72 hrs by CCK8 assay; format: functional, cell-based; details: Homo sapiens, NCI-N87, 72 h
Homo sapiens [3] = species: Homo sapiens; test: Inhibition of PI3K in human U937 cells assessed as suppression of AKT phosphorylation at S473 after 24 hrs by Western blot analysis; format: cell-based
PC-3 = test: Antiproliferative activity against human PC3 cells after 72 hrs by CCK8 assay; format: functional, cell-based; details: PC-3, 72 h
HL-60 = test: Antiproliferative activity against human HL60 cells after 72 hrs by CCK8 assay; format: functional, cell-based; details: HL-60, 72 h
[4] = Inhibition of PI3K p110delta/p85 (unknown origin) using PIP2/ATP as substrate after 1 hr by kinase glo luminescent assay; set-up: species or system Homo sapiens
MOLT-4 = test: Antiproliferative activity against human MOLT4 cells after 72 hrs by CCK8 assay; format: functional, cell-based; details: Homo sapiens, MOLT-4, 72 h
[5] = Inhibition of PI3K p110alpha/p85 (unknown origin) using PIP2/ATP as substrate after 1 hr by kinase glo luminescent assay; set-up: species or system Homo sapiens
Method in brief: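 PI3K p110α activity read by Kinase-Glo Plus luminescence. IC50 is the mean of triplicate measurements.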

A549 = test: Antiproliferative activity against human A549 cells after 72 hrs by CCK8 assay; format: functional, cell-based; details: Homo sapiens, A549, 72 h
MDA-MB-231 [6] = test: Antiproliferative activity against human MDA-MB-231 cells by WST8 assay; format: functional, cell-based
[7] = Inhibition of PI3K p110beta/p85 (unknown origin) using PIP2/ATP as substrate after 1 hr by kinase glo luminescent assay; set-up: species or system Homo sapiens
[8] = Toxicity in nude mouse xenografted with human MDA-MB-231 cells assessed as decrease in body weight at 30 mg/kg, ig administered every 2 days for 19 days measured during compound dosing; format: organism-based; details: in vivo, po
Method in brief: (§1)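 Nude mice carried MDA-MB-231 xenograft tumours and received vehicle or 30 mg/kg intragastrically every two days for 19 days. Estimated tumour volume and body weight were followed over time. Tumours were dissected from 5 mice per group and weighed. Data are mean±SD, n=5, Student t test.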

SGC-7901 = test: Antiproliferative activity against human SGC7901 cells after 72 hrs by CCK8 assay; format: functional, cell-based; details: SGC-7901, 72 h
HT-1080 = test: Antiproliferative activity against human HT1080 cells after 72 hrs by CCK8 assay; format: functional, cell-based; details: HT-1080, 72 h
DU-145 = test: Antiproliferative activity against human DU145 cells after 72 hrs by CCK8 assay; format: functional, cell-based
MDA-MB-231 [9] = test: Antitumor activity against human MDA-MB-231 cells xenografted in nude mouse assessed as tumor size at 30 mg/kg, ig administered every 2 days for 19 days measured post last dose (reference value: 1065 +/- 142 mm'3); format: functional; method in brief: as §1
K562 = test: Antiproliferative activity against human K562 cells after 72 hrs by CCK8 assay; format: functional, cell-based; details: Homo sapiens, K562, 72 h
Bel-7402 = test: Antiproliferative activity against human Bel7402 cells after 72 hrs by CCK8 assay; format: functional, cell-based; details: Bel-7402, 72 h
MDA-MB-231 [10] = test: Antitumor activity against human MDA-MB-231 cells xenografted in nude mouse assessed as tumor weight at 30 mg/kg, ig administered every 2 days for 19 days measured post last dose (reference value: 0.74 +/- 0.10 g); format: functional; method in brief: as §1
Huh-7 = test: Antiproliferative activity against human HuH7 cells after 72 hrs by CCK8 assay; format: functional, cell-based; details: Huh-7, 72 h
BGC-823 = test: Antiproliferative activity against human BGC823 cells after 72 hrs by CCK8 assay; format: functional, cell-based; details: Homo sapiens, BGC-823, 72 h

| Compound | IC50 (HeLa) [nM] | IC50 (A-431) [µM] | IC50 (U-937) [nM] | IC50 (PANC-1) [µM] | IC50 (MCF7) [nM] | IC50 [2] [nM] | IC50 (NCI-N87) [nM] | inhibition (Homo sapiens [3]) | IC50 [4] [nM] | IC50 (MOLT-4) [nM] | IC50 [5] [nM] | IC50 (A549) [µM] | IC50 [7] [nM] | IC50 (SGC-7901) [nM] | IC50 (HT-1080) [µM] | IC50 (K562) [nM] | IC50 (Bel-7402) [nM] | IC50 (Huh-7) [nM] | IC50 (BGC-823) [nM] | also measured |
| --- | --- | --- | --- | --- | --- | --- | --- | --- | --- | --- | --- | --- | --- | --- | --- | --- | --- | --- | --- | --- |
| CS(=O)(=O)N1CCN(C(=O)c2ccc(Nc3nc(-c4cnc(N)cc4C(F)(F)F)cc(N4CCOCC4)n3)cc2)CC1 | > 100000 | 10.5 | 4740 | 3.47 | 12800 | 80 | 4220 | Active | 13 | 1960 | 18 | 9.13 | 2010 | – | – | – | – | – | – | Ratio IC50 (Homo sapiens [1]): 112; IC50 (SK-BR-3): 4.79 µM; IC50 (PC-3): 19.5 µM; IC50 (HL-60): 2490 nM; IC50 (MDA-MB-231 [6]): 4.34 µM |
| Nc1cc(C(F)(F)F)c(-c2cc(N3CCOCC3)nc(N3C[C@@H]4OCCO[C@H]4C3)n2)cn1 (racemic) | 2660 | 3.68 | 770 | 3.26 | 2420 | 158 | 1360 | – | 61 | 1000 | 31 | 3.39 | 175 | 3140 | 4.73 | 4260 | 3370 | 4260 | 3090 | Activity [8]: Non-Toxic; IC50 (DU-145; du-145): 1930 nM; Activity (MDA-MB-231 [9]): 402 mm3; Activity (MDA-MB-231 [10]): 0.32 g |
| Nc1cc(C(F)(F)F)c(-c2cc(N3CCOCC3)nc(N3CCOCC3)n2)cn1 [BUPARLISIB] | 1170 | 1.03 | 580 | 1.83 | 1500 | – | 660 | Active | 62 | 800 | 28 | 1.51 | 259 | 1240 | 2.08 | 1100 | 1920 | 1510 | 1430 | IC50 (DU-145; Homo sapiens, DU-145, 72 h): 910 nM |

Source: ChEMBL document CHEMBL4428050, “Design, Synthesis, and Biological Evaluation of Substituted Pyrimidines as Potential Phosphatidylinositol 3-Kinase (PI3K) Inhibitors” (J Med Chem, 2016)
